High-throughput results (PubChem)
Sampled rows, rich in hits. Any-hit rate of the full collection: about 1.8%.
CHRM5 PAM – CHRM5 positive allosteric modulation. P08912. CHO-K1 hM5, Fluo-8 calcium, ACh EC20 PAM; 0% = ACh EC20, 100% = ACh EC100. activation, % at 3 µM. hit rate 0.3% among 360,000. AID 624038;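 active means activation above the run cutoff, the mean activation of all test compounds plus 3 SD, cut at about 18% in these data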
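Replicates: One well per compound, no replicates | System: Human M5 receptor in CHO-K1 cells | Benchmarks: Low control EC20 acetylcholine (0%), high control EC100 acetylcholine (100%) | Probe or stimulus: Acetylcholine, EC20 level | Times: Fluo-8 loading 80 min at 37 °C plus 30 min room temperature | Signal: Intracellular calcium via Fluo-8 fluorescence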
M4 PAM – potentiates acetylcholine response at human M4 receptor; hit rate 0.4% among 360,000; P08173; AID 624126; activation, % at 3 µM; CHO-K1 hM4/Gqi5, Fluo-8 calcium fluorescence, ACh EC20; 0% = ACh EC20, 100% = maximal ACh;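 active means activation above its plate's cutoff, the mean activation of sample wells plus 3 SD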
Target sequence (P08173 whole entry, looked up): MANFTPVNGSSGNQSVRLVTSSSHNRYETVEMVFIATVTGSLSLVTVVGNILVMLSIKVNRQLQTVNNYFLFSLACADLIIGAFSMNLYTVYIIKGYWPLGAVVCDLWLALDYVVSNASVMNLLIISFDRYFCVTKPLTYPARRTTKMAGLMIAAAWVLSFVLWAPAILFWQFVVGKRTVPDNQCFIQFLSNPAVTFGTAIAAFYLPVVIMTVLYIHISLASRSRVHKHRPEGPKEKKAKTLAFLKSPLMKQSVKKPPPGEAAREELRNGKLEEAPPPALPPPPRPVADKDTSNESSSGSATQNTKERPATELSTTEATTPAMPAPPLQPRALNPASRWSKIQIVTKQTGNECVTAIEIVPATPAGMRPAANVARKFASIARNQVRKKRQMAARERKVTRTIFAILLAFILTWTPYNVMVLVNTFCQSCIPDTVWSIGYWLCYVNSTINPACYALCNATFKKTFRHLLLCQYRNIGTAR
CHRM4 agonist – CHRM4 agonism in calcium assay | P08173 | CHO-K1 hM4/Gqi5, Fluo-8 calcium fluorescence; vehicle 0%, full acetylcholine response 100% | activation, % at 3 µM | hit rate 0.14% among 360,000;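 active means activation above the run mean over all test wells plus 3 SD, cut at about 32% in these data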;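 further: peak over basal fluorescence ratio per well then scaled between controls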
M4 antag – blocks acetylcholine activation of human M4 receptor; P08173; CHO-hM4 cells, ACh EC80, Fluo-8 calcium fluorescence; inhibition, % at 3 µM; hit rate 0.73% among 360,000; AID 624125;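 active means inhibition above its plate's cutoff, the mean inhibition of sample wells plus 3 SD, cut at about 27% in these data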
CHRM5 antagonist – antagonists of human muscarinic M5 receptor (CHRM5) | hit rate 0.59% among 360,000 | inhibition, % at 3 µM | AID 624040 | P08912 | CHO-hM5 cells, Fluo-8 calcium fluorescence, ACh EC80;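 active means inhibition above a per-plate cutoff, the mean of that plate's test compounds plus 3 SD, cut at about 27% in these data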
M5 ag – CHRM5 agonism in calcium assay. CHO-K1 hM5 cells, Fluo-8 calcium fluorescence; 0% DMSO wells, 100% maximal acetylcholine response. activation, % at 3 µM. P08912. AID 624037. hit rate 0.19% among 360,000;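 active means activation above the run's mean over test compounds plus 3 SD, cut at about 23% in these data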;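 further: signal is peak over basal fluorescence ratio across the kinetic read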
Each line names hits and unclear results; the compound was inactive in the other large screens.

CCOC(=O)C(=N/O)/C(C)=N/NC(=O)C(=O)Nc1ccc(Cl)cc1	CHRM5 antagonist 27
CSc1nc(SCCN(C)C)c2c3c(sc2n1)COC(C)(C)C3	CHRM4 agonist 52
CCCCCCCCN1C(=O)[C@H](CC(=O)N2CCN(C(=O)OCC)CC2)C[C@@]2(C(=O)OC)CC(C)(C)CC=C12	none
Cc1cc(=O)[nH]c2cc(Cl)ccc12	none
CS(=O)(=O)c1sc(C#N)c2c1C(=O)CC(c1ccccc1)C2 (configuration not stated)	M4 antag 75.8, CHRM5 antagonist 31.1
CN(C)c1ccc(C=c2c3ccccc3n3c2c2ccccc2[n+]3C)cc1	M4 antag 32.5
O=C(NCC1CCOCC1)C1Cc2c(-c3ccccc3Oc3ccccc3)ccnc2O1 (configuration not stated)	none
COC(=O)C1(C(=O)OC)c2ccccc2N(S(=O)(=O)c2ccc(C)cc2)C1CC(C)=O (configuration not stated)	none
CC1(C(=O)NC(=S)NNC(=O)c2ccncc2)CCCCC1	CHRM4 agonist 44.2
CCOCc1nnc(NC(=O)c2cc(OC)c(OC)cc2[N+](=O)[O-])s1	M4 PAM 22
Nc1nonc1-n1nnc(C(=O)N/N=C/c2cccs2)c1-c1ccc2c(c1)OCO2	CHRM4 agonist 68.7, M5 ag 56.7
Cc1cc(O)c(-c2cc(O)c(C)cc2O)cc1O	M4 antag 27.7
Cc1ccc(S(=O)(=O)N2CCN(C(=O)C3CCN(c4ncnc5sc(C)c(C)c45)CC3)CC2)c(C)c1	M4 PAM 26
Cc1nc2sccn2c(=O)c1S(=O)(=O)Nc1ccc(N2CCN(S(C)(=O)=O)CC2)cc1	CHRM5 antagonist 34
COc1ccccc1N1CCN(C(=O)c2oc3c(c2C)C(=O)CC(C)(C)C3)CC1	CHRM5 antagonist 29
O=C(C1CCN(c2nnc(-n3cccc3)s2)CC1)N1CCN(Cc2ccc3c(c2)OCO3)CC1	none
Cc1cc(=O)[nH]c(SCC(=O)/C=C2\N(C)c3ccccc3C2(C)C)n1	M4 antag 33, CHRM5 antagonist 31
CNC(=O)CN(c1ccc(OC)cc1)S(=O)(=O)c1ccc(F)cc1	CHRM5 PAM 28, M4 PAM 20
CO[C@@H]1CN(C)C(=O)c2cc(NC(=O)Nc3cc(F)ccc3F)ccc2OC[C@H](C)N(C(=O)c2cnccn2)C[C@@H]1C	none
CC(C)C(C(=O)Nc1ccccc1F)N1C(=O)c2ccccc2C1=O (configuration not stated)	CHRM5 PAM 19.9
CC(C)C[C@H](N)c1nnc(S(=O)(=O)Cc2ccc(F)cc2)o1	M4 antag 28
Cn1c(SCC(N)=O)nnc1C1CCN(S(=O)(=O)c2ccccc2C(F)(F)F)CC1	none
COc1ccc(S(=O)(=O)N2CCCCC2)cc1NC(=O)CN(C)C1CCCCC1	none
C=CCOC(=O)Nc1nc(CCNC(=O)OC(C)(C)C)c(C(=O)O)s1	none
CCC1CCCCN1CCCNS(=O)(=O)c1ccc2c(c1)oc(=O)n2C (configuration not stated)	none
COc1ccccc1-c1cnc(C(O)c2ccc(Cl)cc2C)[nH]1 (configuration not stated)	none
COc1ccc(S(=O)(=O)N2CCCCC2C(=O)O)cc1OC (configuration not stated)	CHRM5 PAM 20.9
CNCCNC[C@H](Cc1cccc2ccccc12)NCCc1ccccc1	none
O=C(COC(=O)CCC(=O)c1cccs1)Nc1cccc(S(=O)(=O)N2CCOCC2)c1	none
Nc1ccc(S(=O)(=O)N2CCc3ccccc32)cc1	none
COc1ccc2sc(-c3ccc(S(C)(=O)=O)cc3)c(C(=O)NCCc3c[nH]c4ccccc34)c2c1	M4 antag 34.3
O=C(O)CN1C(=O)NC2(CCOc3ccccc32)C1=O (configuration not stated)	none
Cc1cc(Cl)cc(Cl)c1OCC(=O)NCc1ccco1	CHRM5 PAM 22
COc1cccc(C(=O)Oc2cc3c4c(c2)C(C)=CC(C)(C)N4C(=O)C3=O)c1	CHRM5 antagonist 46.0, M5 ag 56.6
COc1ccc(CCN(Cc2cc3cccc(C)c3[nH]c2=O)C(=O)NC2CCCCC2)cc1OC	M4 antag 31
Cc1ccccc1S(=O)(=O)NC(=O)C1(C)CCN1C(=O)CCc1ccc(Cl)cc1Cl (configuration not stated)	none
CC1CCCCN1C(=O)CSc1nc(N)nc(N)n1 (configuration not stated)	M4 PAM 26
CCOC(=O)[C@]12CCCC=C1N(Cc1cccc3ccccc13)C(=O)[C@H](CC(=O)N1CCCC1)C2	none
Cc1nn(CC(=O)N2CCc3ccccc32)c(C)c1S(=O)(=O)NC(C)(C)C	M4 PAM 16
COCn1c(-c2ccccc2)nc2ccccc21	M4 PAM 28.8
O=Cc1c(Nc2cccc(C(F)(F)F)c2)nc2ccccn2c1=O	M4 PAM 16
COc1cc(F)ccc1S(=O)(=O)N1CCN(C23CC4CC(CC(C4)C2)C3)CC1	none
C(=C\c1ccccc1)/CN1CCN(C(c2ccnc3ccccc23)c2nnnn2C2CCCC2)CC1 (configuration not stated)	M4 antag 31.2, CHRM5 antagonist 86.0
COc1ccccc1N1CCN(S(=O)(=O)CCNC(=O)CCc2ccccc2)CC1	none
Cc1ccc2nc(-c3cccc(Br)c3)c(Cc3ccccc3C(F)(F)F)n2c1	none
CCc1nc2ccc(C(=O)N3CCN(S(=O)(=O)CC)CC3)cn2c1N(CC)Cc1cccc(Br)c1	none
CCC(=O)N(Cc1ccco1)c1nc(-c2ccc(OC)cc2)cs1	none
O=[N+]([O-])c1cc(C(F)(F)F)cc([N+](=O)[O-])c1NCCNC(=S)Nc1cccc(F)c1	CHRM5 antagonist 28.0
CCOC(=O)/C=c1\s/c(=C\c2ccc(-c3ccccc3)cc2)c(=O)n1CC(=O)NCc1ccc2c(c1)OCO2	none
NC(=O)CC(NC(=O)Cc1cccc2ccccc12)c1ccc(NCC2CC2)c([N+](=O)[O-])c1 (configuration not stated)	none
C[C@@H]1CC=C[C@H]2[C@H]1C(=O)N(Cc1ccccc1)[C@H]2c1ccc2ccccc2c1	none
CSc1ncc(CN2CCN(CC=C(C)C)C(CCO)C2)cn1 (configuration not stated)	none
CCOc1ccccc1-n1c(N)c(C(N)=O)sc1=S	CHRM5 PAM 22
CCOC(=O)N1CCN(c2ncnc3c2cnn3-c2ccc(OC)cc2)CC1	M4 PAM 28
COc1ccc(NC(=O)/C(C#N)=C\c2ccc(N3CCOCC3)o2)cc1	CHRM4 agonist 37.0, CHRM5 antagonist 38.9, M5 ag 120.5
O=C(CCc1nnc2n(CCc3ccccc3)c(=O)c3ccccc3n12)NCCCN1CCCCC1	M4 antag 37.4
